The target in test [1] is T1, Monoacylglycerol lipase ABHD6 (Mus musculus, UniProt Q8R2Y0).
T1 sequence (Q8R2Y0 whole entry): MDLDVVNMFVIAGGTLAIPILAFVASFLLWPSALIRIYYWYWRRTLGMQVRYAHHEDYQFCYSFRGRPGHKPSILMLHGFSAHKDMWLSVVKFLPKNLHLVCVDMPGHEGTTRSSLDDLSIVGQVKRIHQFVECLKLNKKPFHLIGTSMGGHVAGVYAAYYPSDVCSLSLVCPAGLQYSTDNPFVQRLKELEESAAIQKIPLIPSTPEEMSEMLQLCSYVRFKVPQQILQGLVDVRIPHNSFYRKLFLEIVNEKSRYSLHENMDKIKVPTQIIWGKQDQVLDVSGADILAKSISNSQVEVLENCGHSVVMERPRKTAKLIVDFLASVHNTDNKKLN

Test [2] concerns Mus musculus. Put plainly: In vivo inhibition of ABHD6 in C57Bl/6 mouse liver at 5 to 10 mg/kg, ip after 4 hrs by FP-rhodamine/HT-10-labelled gel-based competitive assay. It is filed as functional, organism-based. Put shortly:
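C57Bl/6 mice dosed i.p. at 1–40 mg kg⁻¹ in 18:1:1 saline/ethanol/PEG40, 10 μL g⁻¹, for 4 hr, then killed. Brain and liver membrane proteomes labelled with FP-rhodamine or HT-01 (1 μM, 30 min, 37 °C) and resolved by SDS-PAGE with in-gel fluorescence scanning.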

For test [3], the system named is Mus musculus. The test is described as follows: In vivo inhibition of ABHD6 in C57Bl/6 mouse liver at 10 to 40 mg/kg, po after 4 hrs by FP-rhodamine/HT-10-labelled gel-based competitive assay. It is filed as functional, organism-based.
Test [4] concerns Mus musculus. The test is described as follows: In vivo inhibition of carboxylesterase-1 in C57Bl/6 mouse liver at 40 mg/kg, po after 4 hrs by FP-rhodamine-labelled gel-based competitive ABPP assay. On the set-up: dose 40 mg/kg. The test is classed as functional, organism-based.
Test [5] has as its system Mus musculus. Put plainly: In vivo inhibition of ABHD6 in C57Bl/6 mouse brain at 0.1 to 1 mg/kg, ip after 4 hrs by HT-10-labelled gel-based competitive ABPP assay. It is filed as functional, organism-based. Put shortly:
(§1)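 C57Bl/6 mice dosed i.p. at 0.1, 0.5 or 1 mg kg⁻¹ in 18:1:1 saline/ethanol/PEG40 (ethoxylated castor oil), 10 μL g⁻¹. Killed after 4 hr under isoflurane by cervical dislocation. Brain and liver membrane fractions (100,000 × g) labelled with FP-rhodamine or HT-01 (1 μM, 30 min, 37 °C), then SDS-PAGE and in-gel fluorescence scanning. Liver ABHD6 read from HT-01 gels.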

The subject of test [6] is Mus musculus. The test is described as follows: In vivo inhibition of DDH2 in C57Bl/6 mouse liver and bain at 0.1 to 1 mg/kg, ip after 4 hrs by FP-rhodamine-labelled gel-based competitive ABPP assay. It is filed as functional, organism-based. Put shortly:
as §1

Test [7] deals with Mus musculus. The test is described as follows: In vivo inhibition of FAAH in C57Bl/6 mouse liver and bain at 0.1 to 1 mg/kg, ip after 4 hrs by FP-rhodamine-labelled gel-based competitive ABPP assay. The test is classed as functional, organism-based. Put shortly: as §1
In test [8] the test system is Mus musculus. Put plainly: In vivo inhibition of MGLL in C57Bl/6 mouse liver and bain at 0.1 to 1 mg/kg, ip after 4 hrs by FP-rhodamine-labelled gel-based competitive ABPP assay. The test is classed as functional, organism-based. Put shortly: as §1

pIC50: −log10 of the molar value. The source made the active and inactive calls. The calls are words filed in the database; no cut-off is given here.

With `O=C(N1CCCCC1c1ccccc1)n1cc(-c2ccc(-c3cccc(CO)c3)cc2)nn1` (racemic), the pIC50 (commonly the IC50 on a negative log10 scale, so that one unit is a factor of ten) in test [1] is 9.62.

Consider `O=C(c1cccc(-c2ccc(-c3cn(C(=O)N4CCCCC4c4ccccc4)nn3)cc2)c1)N1CCCCC1` (racemic), for which the inhibition result in test [2], in test [3] and in test [4] was “Active” each time.

Turning to `O=C(O)c1cccc(-c2ccc(-c3cn(C(=O)N4CCCCC4Cc4ccccc4)nn3)cc2)c1` (racemic), the inhibition result in test [5], in test [6], in test [7] and in test [8] was “inactive” in each case.

The values are drawn from ChEMBL document CHEMBL3259629, “Discovery and optimization of piperidyl-1,2,3-triazole ureas as potent, selective, and in vivo-active inhibitors of α/β-hydrolase domain containing 6 (ABHD6)” (J Med Chem, 2013).
